# Assay results as given in ChEMBL document CHEMBL1123076, “Synthesis and biological evaluation of 9-[5'-(2-oxo-1,3,2-oxazaphosphorinan-2-yl)-beta-D-arabinosyl]ade nine and 9-[5'-(2-oxo-1,3,2-dioxaphosphorinan-2-yl)-beta-D-arabinosyl]ade nine: potential neutral precursors of 9-[beta-D-arabinofuranosyl]adenine 5'-monophosphate” (1985).
# How the values were obtained:
# Assay type in all cases: functional
# Mus musculus [1] = test: Antitumor activity was evaluated as median survival time in BDF1 mice (six mice per group) implanted intraperitoneally with P-388 leukemia cells (10e6 )at a dose of 600 mg/Kg,
# Method in brief: (§1)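 Male BDF1 mice (average weight 23 g) inoculated ip with 10^6 P-388 leukemia cells on day 0; leukemia maintained by weekly ip passage in female DBA/2 mice. Compound in sterile 0.9% saline given ip once daily for 9 consecutive days starting 24 h after implantation; controls received saline alone. Animals observed for 60 days or until death; median survival time recorded.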
# Mus musculus [2] = test: Antitumor activity was evaluated as percent increase in life span in BDF1 mice (six mice per group) implanted intraperitoneally with P-388 leukemia cells (10e6 )at a dose of 600 mg/Kg,; settings: P388, ip
# Method in brief: (§2)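 Male BDF1 mice (average weight 23 g) implanted ip with 10^6 P-388 cells on day 0. Treatment in sterile 0.9% saline given ip daily for 9 days starting 24 h after implantation; saline-only controls. Animals observed up to 60 days. Median survival of treated (T) vs controls (C) expressed as %ILS = (T/C − 1) × 100; significance at P < 0.05.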
# Mus musculus [3] = test: Antitumor activity was evaluated as median survival time in BDF1 mice (six mice per group) implanted intraperitoneally with P-388 leukemia cells (10e6 )at a dose of 300 mg/Kg,; method in brief: as §1
# Mus musculus [4] = test: Antitumor activity was evaluated as percent increase in life span in BDF1 mice (six mice per group) implanted intraperitoneally with P-388 leukemia cells (10e6 )at a dose of 100 mg/Kg,; settings: P388, ip; method in brief: as §2
# Mus musculus [5] = test: Antitumor activity was evaluated as median survival time in BDF1 mice (six mice per group) implanted intraperitoneally with P-388 leukemia cells (10e6 )at a dose of 500 mg/Kg,; method in brief: as §1
# Mus musculus [6] = test: Antitumor activity was evaluated as percent increase in life span in BDF1 mice (six mice per group) implanted intraperitoneally with P-388 leukemia cells (10e6 )at a dose of 300 mg/Kg,; settings: P388, ip; method in brief: as §2
# Mus musculus [7] = test: Antitumor activity was evaluated as percent increase in life span in BDF1 mice (six mice per group) implanted intraperitoneally with P-388 leukemia cells (10e6 )at a dose of 500 mg/Kg,; settings: P388, ip; method in brief: as §2
# Mus musculus [8] = test: Antitumor activity was evaluated as median survival time in BDF1 mice (six mice per group) implanted intraperitoneally with P-388 leukemia cells (10e6 )at a dose of 100 mg/Kg,; method in brief: as §1
Compound,MST (Mus musculus [1]),ILS at 600 mg/kg (Mus musculus [2]),MST (Mus musculus [3]),ILS at 100 mg/kg (Mus musculus [4]),MST (Mus musculus [5]),ILS at 300 mg/kg (Mus musculus [6]),ILS at 500 mg/kg (Mus musculus [7]),MST (Mus musculus [8])
Nc1ncnc2c1ncn2[C@@H]1O[C@H](CO)[C@@H](O)[C@H]1O [ADENOSINE],12 days,33%,–,–,–,–,–,–
Nc1ncnc2c1ncn2C1O[C@H](COP2(=O)NCCCO2)[C@@H](O)[C@@H]1O (stereo not given in full),–,–,12 days,33%,8 days,33%,-11%,12 days
Nc1ncnc2c1ncn2C1O[C@H](COP2(=O)OCCCO2)[C@@H](O)[C@@H]1O (stereo not given in full),–,–,–,0%,–,–,–,9 days
